The species entered for assay [1] is Homo sapiens. The assay can be described thus: Antiapoptotic activity against HREC at 10 ug/ml after 48 hrs by MTT assay. The format is functional. (Tetrazolium dyes change colour on reduction, which living cells bring about.)
For assay [2], the species on record is Homo sapiens. Nature of the assay: Antiapoptotic activity against HREC after 48 hrs by MTT assay. Type of assay: functional. The gist of the method: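 Serum-deprived human retinal endothelial cells (passages 2–7, grown on gelatin-coated dishes in EBM-2/EGM-2 with 20% FBS) exposed to analogs for 48 h; viability read by MTT colorimetric assay. Single-point screen at 10 mg/mL; dose-response over […]. Controls were medium alone (0 h) and DMSO vehicle.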

The species entered for assay [3] is Homo sapiens. The assay can be described thus: Antiapoptotic activity against VEGF-treated HREC assessed as enhancement of occludin integrity at 10 ug/ml incubated for 60 mins prior to VEGF challenge measured after 60 mins by immunofluorescence microscopy. The format is functional.
Assay [4] is filed under the species Homo sapiens. Nature of the assay: Antiapoptotic activity against HREC assessed as stabilization of cortical actin ring by measuring reduction of VEGF-induced actin stress fibre formation at 10 ug/ml incubated for 60 mins prior to VEGF challenge measured after 60 mins by immunofluorescence microscopy. Type of assay: functional.
Assay [5] is filed under the species Homo sapiens. The assay can be described thus: Antiapoptotic activity against HREC assessed as reduction in VEGF-induced actin stress fibre formation at 10 to 20 ug/ml incubated for 60 mins prior to VEGF challenge measured after 60 mins by immunofluorescence microscopy. The format is functional.
The species entered for assay [6] is Homo sapiens. Nature of the assay: Antiapoptotic activity against VEGF-treated HREC assessed as enhancement of occludin integrity at 10 ug/ml incubated for 60 mins prior to 50 ng/ml VEGF challenge measured after 60 mins by ZO-1 staining-based microscopy. Type of assay: functional.
The species entered for assay [7] is Homo sapiens. Nature of the assay: Antiapoptotic activity against VEGF-treated HREC assessed as enhancement of occludin integrity at 1 to 10 ug/ml incubated for 60 mins prior to 20 ng/ml VEGF challenge measured after 60 mins by ZO-1 staining-based microscopy. Type of assay: functional.
For assay [8], the system named is Mus musculus. The assay can be described thus: Inhibition of retinal vascular leakage in C57BL/6 mouse diabetic retinopathy model assessed as restoration of reduced occludin expression at 10 ug/ml, […] after 24 hrs by Western blotting analysis. The format is functional, organism-based. In general terms: Immunoblotting shows a protein as a band on a membrane.
The test system of assay [9] is Mus musculus. The assay can be described thus: Inhibition of retinal vascular leakage in C57BL/6 mouse diabetic retinopathy model at 10 ug/ml, […] after 24 hrs by FITC-dextran staining-based fluorescein angiography. Type of assay: functional, organism-based. The gist of the method:
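Diabetes induced in C57BL/6 mice with streptozotocin 90 mg/kg i.p. in citrate buffer pH 4.5, daily for 4 days; mice with glucose >300 mg/dl 3 days later were used. Analog ([…]) given intravitreally to one eye, DMSO to the other; n=5/group. At 24 h, leakage assessed by FITC-dextran angiography and Evans blue extraction (620 nm) normalized to retinal weight, blood dye and circulation time.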

In assay [10] the test system is Mus musculus. Nature of the assay: Inhibition of VEGF-induced retinal vascular leakage in C57BL/6 mouse diabetic retinopathy model at 10 ug/ml, […] after 24 hrs by FITC-dextran staining-based fluorescein angiography. The format is functional, organism-based. The gist of the method:
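Eight-week-old C57BL/6 mice received an intravitreal injection of VEGF (50 ng) with or without analog ([…]) in one eye, and DMSO vehicle (same total volume, […]) in the contralateral eye. After 24 h, 40-kDa FITC-dextran (3 mg) was injected into the left ventricle and circulated 5 min. Eyes were fixed in 4% PFA and retinas flat-mounted for fluorescence microscopy.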

Structures are written as SMILES. Activity calls are given as the source filed them. The rule behind the calls is not given here.

For `C=CCO/N=C(\C)[C@H]1CC[C@H]2[C@@H]3CC=C4C[C@@H](OC5C=C[C@H](OC(C)=O)C(COC(C)=O)O5)CC[C@]4(C)[C@H]3CC[C@]12C` (single isomer, unassigned), the result in the assay filed under Homo sapiens [1] was Active. In the case of `CC(=O)OC[C@H]1OC(O[C@H]2CC[C@@]3(C)C(=CC[C@H]4[C@@H]5CC[C@H](/C(C)=N/OC6C=CCCC6)[C@@]5(C)CC[C@@H]43)C2)C=C[C@@H]1OC(C)=O` (stereo partly specified), the Activity result in the assay filed under Homo sapiens [2] is “Dose-dependent effect”. For the same compound, the result in the assay filed under Homo sapiens [3], in the assay listed under Homo sapiens [1] and in the assay listed under Homo sapiens [4] was Active. Take `C=C(CCC=C(C)C)[C@H]1CC[C@]2(C)[C@@H]1[C@H](O)C[C@@H]1[C@@]3(C)CC[C@H](O[C@@H]4O[C@H](CO)[C@@H](O)[C@H](O)[C@H]4O[C@@H]4O[C@H](CO)[C@@H](O)[C@H](O)[C@H]4O)C(C)(C)[C@@H]3CC[C@]12C`: the result in the assay filed under Homo sapiens [1] was Active.

Take `CCO/N=C(\C)[C@H]1CC[C@H]2[C@@H]3CC=C4C[C@@H](OC5C=C[C@H](OC(C)=O)C(COC(C)=O)O5)CC[C@]4(C)[C@H]3CC[C@]12C` (single isomer, unassigned): in the assay filed under Homo sapiens [1], the outcome was Active.

Consider `CC(=O)OC[C@H]1OC(O[C@H]2CC[C@@]3(C)C(=CC[C@H]4[C@@H]5CC[C@H](/C(C)=N/OCC=C(C)C)[C@@]5(C)CC[C@@H]43)C2)C=C[C@@H]1OC(C)=O` (stereo partly specified), for which the result in the assay filed under Homo sapiens [1] was Active. On to `CC(=O)OC[C@H]1OC(O[C@H]2CC[C@@]3(C)C(=CC[C@H]4[C@@H]5CC[C@H]([C@@](C)(O)CCCC(C)C)[C@@]5(C)CC[C@@H]43)C2)C=C[C@@H]1OC(C)=O` (stereo partly specified), for which the outcome in the assay filed under Homo sapiens [5] was Active. Turning to `CC(=O)OC[C@H]1OC(O[C@H]2CC[C@@]3(C)C(=CC[C@H]4[C@@H]5CC[C@H](/C(C)=N/OCC(C)C)[C@@]5(C)CC[C@@H]43)C2)C=C[C@@H]1OC(C)=O` (stereo partly specified), in the assay filed under Homo sapiens [1], the result was Active.

For the compound `CC(=O)OC[C@H]1OC(O[C@H]2CC[C@@]3(C)C(=CC[C@H]4[C@@H]5CC[C@H](/C(C)=N/O)[C@@]5(C)CC[C@@H]43)C2)C=C[C@@H]1OC(C)=O` (stereo partly specified), the outcome in the assay listed under Homo sapiens [1] was Active. As to `CO/N=C(\C)[C@H]1CC[C@H]2[C@@H]3CC=C4C[C@@H](OC5C=C[C@H](OC(C)=O)C(COC(C)=O)O5)CC[C@]4(C)[C@H]3CC[C@]12C` (single isomer, unassigned), the result in the assay listed under Homo sapiens [1] was Active.

Take `CC(C)=CCC[C@](C)(O)[C@H]1CC[C@]2(C)[C@@H]1[C@H](O)C[C@@H]1[C@@]3(C)CC[C@H](O[C@@H]4O[C@H](CO)[C@@H](O)[C@H](O)[C@H]4O[C@@H]4O[C@H](CO)[C@@H](O)[C@H](O)[C@H]4O)C(C)(C)[C@@H]3CC[C@]12C`: in the assay filed under Homo sapiens [1], the outcome was Active. Turning to `CC(=O)OC[C@H]1OC(O[C@H]2CC[C@@]3(C)C(=CC[C@H]4[C@@H]5CC[C@H](/C(C)=N/OCc6ccccc6)[C@@]5(C)CC[C@@H]43)C2)C=C[C@@H]1OC(C)=O` (stereo partly specified), the Activity entry in the assay listed under Homo sapiens [2] is “Dose-dependent effect”. Further, the result in the assay filed under Homo sapiens [3], in the assay filed under Homo sapiens [1] and in the assay listed under Homo sapiens [4] was Active.

Consider `CC(=O)OC[C@H]1OC(O[C@H]2CC[C@@]3(C)C(=CC[C@H]4[C@@H]5CC[C@H](/C(C)=C/CCC(C)C)[C@@]5(C)CC[C@@H]43)C2)C=C[C@@H]1OC(C)=O` (stereo partly specified), for which the outcome in the assay filed under Homo sapiens [5] and in the assay filed under Homo sapiens [1] was Active.

Consider `CC(=O)OC[C@H]1OC(O[C@H]2CC[C@@]3(C)C(=CC[C@H]4[C@@H]5CC[C@H]([C@H](C)CCCC(C)C)[C@@]5(C)CC[C@@H]43)C2)C=C[C@@H]1OC(C)=O` (stereo partly specified), for which the outcome in the assay listed under Homo sapiens [3], in the assay filed under Homo sapiens [6], in the assay filed under Homo sapiens [1], in the assay listed under Homo sapiens [4] and in the assay filed under Homo sapiens [7] was Active. Regarding `CC(=O)OCC1OC(O[C@H]2CC[C@@]3(C)C(=CC[C@H]4[C@@H]5CC[C@H](/C(C)=N/OC(C)C)[C@@]5(C)CC[C@@H]43)C2)C=C[C@@H]1OC(C)=O` (single isomer, unassigned), in the assay filed under Homo sapiens [1], the result was Active. As for `CC(=O)OCC1OC(O[C@H]2CC[C@@]3(C)C(=CC[C@H]4[C@@H]5CC[C@H](/C(C)=N/OC6CCCCC6)[C@@]5(C)CC[C@@H]43)C2)C=C[C@@H]1OC(C)=O` (single isomer, unassigned), in the assay filed under Homo sapiens [1], the outcome was Active. Still for that read-out and setting: the entry for `CC(=O)OC[C@H]1OC(O[C@H]2CC[C@@]3(C)C(=CC[C@H]4[C@@H]5CC[C@H](/C(C)=N/OCCC(C)C)[C@@]5(C)CC[C@@H]43)C2)C=C[C@@H]1OC(C)=O` (stereo partly specified) is “Active”; for `C#CCO/N=C(\C)[C@H]1CC[C@H]2[C@@H]3CC=C4C[C@@H](OC5C=C[C@H](OC(C)=O)[C@@H](COC(C)=O)O5)CC[C@]4(C)[C@H]3CC[C@]12C` (stereo partly specified) it is “Active”. Turning to `CC(=O)OC[C@H]1OC(O[C@H]2CC[C@@]3(C)C(=CC[C@H]4[C@@H]5CC[C@H](/C(C)=N/OC6CCCC6)[C@@]5(C)CC[C@@H]43)C2)C=C[C@@H]1OC(C)=O` (stereo partly specified), the Activity result in the assay listed under Homo sapiens [2] was “Dose-dependent effect”. The outcome in the assay filed under Homo sapiens [3], in the assay listed under Homo sapiens [6], in the assay filed under Homo sapiens [1], in the assay filed under Homo sapiens [4] and in the assay filed under Homo sapiens [7] was Active. Also, the inhibition entry with Mus musculus [8], in the assay with Mus musculus [9] and in the assay with Mus musculus [10] was “Active” throughout. `C/C(=C\CCC(C)C)[C@H]1CC[C@H]2[C@@H]3CC=C4C[C@@H](OC5CCCCO5)CC[C@]4(C)[C@H]3CC[C@]12C` (stereo partly specified): the result in the assay filed under Homo sapiens [1] was Active. Still for that read-out and setting: the entry for `CC(=O)OC[C@H]1OC(O[C@H]2CC[C@@]3(C)C(=CC[C@H]4[C@@H]5CC[C@H](/C(C)=N/OCc6cccnc6)[C@@]5(C)CC[C@@H]43)C2)C=C[C@@H]1OC(C)=O` (stereo partly specified) is “inactive”; for `CCCCO/N=C(\C)[C@H]1CC[C@H]2[C@@H]3CC=C4C[C@@H](OC5C=C[C@H](OC(C)=O)C(COC(C)=O)O5)CC[C@]4(C)[C@H]3CC[C@]12C` (single isomer, unassigned) it is “Active”.

As for `CCCCCO/N=C(\C)[C@H]1CC[C@H]2[C@@H]3CC=C4C[C@@H](OC5C=C[C@H](OC(C)=O)C(COC(C)=O)O5)CC[C@]4(C)[C@H]3CC[C@]12C` (single isomer, unassigned), in the assay listed under Homo sapiens [1], the result was Active.
